GRK2 aptamer HTS: human GRK2 inhibition via aptamer displacement. P25098. bead flow cytometry, FAM-aptamer displacement from GRK2. inhibition of aptamer binding, % at 10 µM. actives 0.59% (n = 330,000);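 active means inhibition of aptamer binding above 40%, roughly 3 SD of noise, on plates passing a quality check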;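 further: median bead fluorescence of bound FAM aptamer so fluorescent compounds give negative values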
SUMO1 PPI mod: alters human SUMO1 binding to SIM partners | SUMO1 binding to a labelled peptide, TR-FRET, 1 h | inhibition, % at 20 µM | actives 0.33% (n = 360,000); in the data active means inhibition above about 37%
Target sequence (P63165 whole entry, looked up): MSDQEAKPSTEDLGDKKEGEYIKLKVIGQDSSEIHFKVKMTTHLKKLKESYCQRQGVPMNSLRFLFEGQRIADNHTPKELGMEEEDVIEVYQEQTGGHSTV
LMPTP block: blocks human LMPTP phosphatase | actives 0.22% (n = 360,000) | inhibition, % at 20 µM | recombinant LMPTP-A, OMFP fluorogenic substrate, fluorescence intensity | P24666 | AID 651560;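 active means compounds that cut the enzyme signal by at least half of the control window in the single-dose screen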;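 further: plate controls were DMSO wells with enzyme plus substrate for no effect and substrate without enzyme for full effect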
Target sequence (P24666 whole entry, looked up): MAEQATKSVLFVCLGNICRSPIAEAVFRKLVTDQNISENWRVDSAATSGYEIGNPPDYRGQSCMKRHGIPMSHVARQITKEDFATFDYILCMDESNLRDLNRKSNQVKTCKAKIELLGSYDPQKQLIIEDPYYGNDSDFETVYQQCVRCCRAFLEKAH
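Test system: LMPTP-A phosphatase enzyme. Amount: LMPTP-A at 0.625 nM final in the reaction. Reagent: OMFP substrate, 400 µM final. Times: 50 min at room temperature. Signal: endpoint fluorescence intensity from OMFP dephosphorylation. Read-out basis: % inhibition. Benchmarks: no-enzyme and uninhibited controls.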
Scp1 inh: blocks human Scp-1 phosphatase activity; inhibition, % at 20 µM; AID 493091; Q9GZU7; Recombinant Scp1, phosphopeptide, malachite green phosphate absorbance; actives 0.88% (n = 340,000);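 active means inhibition above about 50% at 20 µM, limit read from the data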;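 further: plate controls were DMSO wells with enzyme for no effect and wells lacking enzyme for full effect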
Target sequence (Q9GZU7 76-261 limits assumed): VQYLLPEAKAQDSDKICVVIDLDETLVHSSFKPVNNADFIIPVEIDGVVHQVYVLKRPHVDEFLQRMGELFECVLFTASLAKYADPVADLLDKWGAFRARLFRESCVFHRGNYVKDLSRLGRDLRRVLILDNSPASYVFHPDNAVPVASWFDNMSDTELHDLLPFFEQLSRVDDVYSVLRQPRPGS
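Incubation: 45 min enzyme reaction at room temperature / System: truncated SCP-1 phosphatase (76-261aa) / Reagent: Phospho 17-mer peptide substrate / Buffer or medium: Acidic Tris acetate buffer with magnesium and detergent / Signal: absorbance at 630 nm / Doses: one concentration, 20 µM, with 1.0% DMSO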
DNMT1 block: blocks human DNA methyltransferase DNMT1; P26358; DNMT1 molecular beacon, Hinp1I cleavage, fluorescence; inhibition (reported as % activation of signal), % at 10 µM; actives 0.83% (n = 360,000); in the data active means inhibition above about 50%
STEP inh: blocks human striatal-enriched tyrosine phosphatase. P54829. recombinant STEP, OMFP fluorogenic substrate, fluorescence. inhibition, % at 20 µM. actives 0.25% (n = 360,000);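 active means inhibition at 20 µM, scaled per plate between control wells, above about 37%, limit read from the data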;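 further: 0% = DMSO with enzyme and substrate and 100% = substrate only without enzyme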
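System: STEP (striatal-enriched tyrosine phosphatase) enzyme, cell-free; medium: Bis-Tris pH 6.0 buffer with DTT, detergent; dosing: 20 µM, 1% DMSO; times: reaction 20 min, ambient temperature; detection: fluorescence, 480/540 nm; read-out basis: normalized % inhibition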
GRK2 CP1: human GRK2 inhibition confirmation, cherry pick 1; shares compounds with GRK2 aptamer HTS; bead-bound GRK2, FAM-aptamer displacement, flow cytometry; aptamer displacement, % at 10 µM; actives 4% (n = 2,000);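 active means aptamer displacement above 40%, near three times the noise of non-fluorescent compounds, on plates passing quality checks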;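 further: negative values mostly reflect intrinsic compound fluorescence rather than true enhancement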
Aptamer quench 1: fluorescent aptamer quenching in GRK2 counter-screen dose response. AID 504521. shares compounds with GRK2 aptamer HTS. fluorescence change (kMESF span), kMESF (test concentration not listed). 110 tested, under 10 active. Fluorescent RNA aptamer beads, flow cytometry; stronger effect = higher value;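 active means compounds whose bead fluorescence drops by more than 37 kMESF across the dose range, marking them as dye quenchers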
FAM quench CP1: counter-screen for GRK2 aptamer inhibitors: fluorescent aptamer quenchers | shares compounds with GRK2 aptamer HTS | Carboxyfluorescein RNA aptamer on beads, flow cytometry quenching; stronger effect = lower value | 2,000 tested, under 10 active | fluorescence response (% of DMSO), % at 10 µM;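 active means compounds that quench the bead-bound fluorescent RNA probe, cutting fluorescence to under half of the solvent control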;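 further: counterscreen run without GRK2 so only probe quenching by compound is measured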
GRK2 CP2: human GRK2 inhibition confirmation, cherry pick 2; shares compounds with GRK2 aptamer HTS; bead-bound GRK2, FAM-aptamer displacement, flow cytometry; inhibition of aptamer binding, % at 10 µM; 360 tested, under 10 active; AID 504782;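 active means inhibition of aptamer binding above 40%, about triple the noise seen with nonglowing compounds, on plates passing quality control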;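 further: negative values mostly come from compounds that fluoresce themselves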
FAM quench SP: aptamer fluorescence quenching in GRK2 counter-screen; fluorescence response vs DMSO, % at 10 µM; AID 588494; carboxyfluorescein RNA aptamer beads, flow cytometry quenching; stronger effect = lower value; shares compounds with GRK2 aptamer HTS; 360 tested, under 10 active;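 active means response vs DMSO under 50%, meaning signal dropped by over half, treated as fluorescence quencher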;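 further: labelled aptamer on streptavidin beads without GRK2 as a quench counter-screen; 100% = bead fluorescence of DMSO wells and lower means quenching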
FAM quench PS1: counter-screen for GRK2 aptamer binding inhibitors: aptamer fluorescence quenching. shares compounds with GRK2 aptamer HTS. 35 tested, under 10 active. Bead-bound FAM RNA aptamer fluorescence quenching, flow cytometry; stronger effect = lower value. fluorescence ratio to DMSO, % at 11.1 µM;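 active means compounds that dim the fluorescent label, raw bead signal shifting by over 33 units between lowest and highest dose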
* = called active by the depositor; / = not tested or not shown. An excerpt weighted towards active compounds, which were near 2.1% of everything screened.

SMILES	GRK2 aptamer HTS	SUMO1 PPI mod	LMPTP block	Scp1 inh	DNMT1 block	STEP inh	GRK2 CP1	FAM quench CP1	others
CCOc1ccc(Cl)cc1-c1cc(C(=O)NCCOC)[nH]n1	/	0	-2	/	3	-1	/	/
COCOCCn1cc(CN2CCS(=O)(=O)N(Cc3ccc(-c4ccncc4)cc3)C(CC(C)C)C2=O)nn1 (centres undefined)	/	-2	0	/	0	-4	/	/
COc1ccc(OC)c2nc(-c3ccc4c(c3)OCO4)ccc12	42*	-32	0	-12	2	-1	/	/	GRK2 CP2=3;FAM quench SP=101
COc1cc(/C=C2\CCc3c2nc2ccccc2c3C(=O)O)cc(OC)c1OC	62*	48*	8	71*	97*	42*	45*	100	Aptamer quench 1=0.3
O=C(O)CCn1cc(-c2ccc(F)cc2)nc1-c1ccncc1	40	4	-4	0	1	0	1	98
NCCCC[C@@H]1NC(=O)c2cc([N+](=O)[O-])cc(I)c2SC[C@@H](C(N)=O)NC(=O)[C@H](Cc2ccc(O)cc2)NC1=O	69*	-55	12	9	13	3	-39	104
CC(C(=O)O)n1c2ccccc2c2cnn(C)c(=O)c21 (centres undefined)	95*	7	0	12	6	1	3	106
CSc1ccc(CN2CCC2(C)C(=O)Nc2ccc3c(c2)OCO3)cc1 (centres undefined)	/	10	-1	/	1	3	/	/
COc1ccc(C2c3cc(OC)c(OC)cc3CC3C(=O)OCC32)cc1OC (centres undefined)	/	-3	0	-1	1	-1	/	/
COc1cccc(C2=NO[C@@H]3C(=O)N(c4ccc5c(c4)OCCO5)C(=O)[C@H]23)c1OC	3	0	-2	-12	-12	0	/	/	GRK2 CP2=1;FAM quench SP=102
C=CCn1c(SCC(=O)NCc2ccco2)nnc1C1CCCCC1	0	-3	-1	-1	-1	-2	/	/
CC1(C)CC(O)(CNCc2ccc3c(c2)OCO3)CCO1 (centres undefined)	0	1	-2	-2	0	-3	/	/
COc1ccc(Cc2c(O)nc(SC)n(C(C)=O)c2=O)cc1	100*	4	-1	3	2	2	-1	103
O=c1cc(C(Cl)(Cl)Cl)oc2c1ccc1ccccc12	12	1	-2	-2	22	2	/	/
Cc1oc(C(=O)O)cc1COc1ccc2c3c(c(=O)oc2c1C)CCC3	73*	11	2	37	22	4	7	105
Cc1cc2ccccc2n1CCNC(=O)C(C)Oc1ccccc1 (centres undefined)	85*	-21	2	-12	-5	4	28	97	Aptamer quench 1=-120;FAM quench PS1=101
CCOc1ccc(CCNC(=O)Nc2cccc(OC)c2)cc1OCC	41*	0	-1	-7	-2	2	/	/	GRK2 CP2=-8;FAM quench SP=98
COCc1cc(C)nc(N/N=C/c2ccc(Cl)c(Cl)c2)c1C#N	85*	3	-1	-6	0	3	2	101
CC[C@@H](C)[C@@H](CO)NC(=O)[C@H]1O[C@@H](n2cnc3c(N)ncnc32)[C@H](O)[C@@H]1O	/	4	-2	/	1	3	/	/
CCC(=O)Nc1cccc(NC(=O)c2cc3ccccc3o2)c1	0	0	-2	-12	-3	4	/	/
O=C(C(=O)N1CCN(c2ccncc2)CC1)c1cccc(Br)c1	/	-18	2	/	/	/	/	/
O=C1S/C(=C\c2ccc(O)c([N+](=O)[O-])c2)C(=O)N1Cc1cccc([N+](=O)[O-])c1	1	7	2	1	-3	7	/	/
O=C(NCc1ccncc1)C1Cc2c(-c3ccccc3Oc3ccccc3)ccnc2O1 (centres undefined)	/	4	3	/	2	0	/	/
CC(C)C[C@H]1CN(CCCC[C@@H]2CNC(=O)C(=O)N2CCc2ccccc2)C(=O)C(=O)N1CCC1CCCCC1	/	2	0	/	/	/	/	/
Cc1cccc(C)c1NC(=O)C1(C)CN(S(C)(=O)=O)CC(=O)N1Cc1ccco1 (centres undefined)	/	-10	-1	/	/	/	/	/
SMILES	GRK2 aptamer HTS	SUMO1 PPI mod	LMPTP block	Scp1 inh	DNMT1 block	STEP inh	GRK2 CP1	FAM quench CP1	others
Nc1ccn([C@@H]2O[C@H](C(=O)NCC(F)(F)F)[C@@H](O)[C@H]2O)c(=O)n1	/	7	-2	/	3	1	/	/
CS(=O)(=O)Oc1ccc2c(c1)O/C(=C\C=C\c1ccccc1)C2=O	49*	-23	0	-7	-11	-2	-5	97
CSc1ccccc1NC(=O)CN(C)C(=O)/C=C/c1ccccc1	0	-7	0	2	2	0	/	/
CCOc1ccc(CCNC(=O)CCS(=O)(=O)c2ccc(Br)cc2)cc1OCC	8	-2	-1	-10	-4	-1	-1	96	Aptamer quench 1=-0.5;FAM quench PS1=99
Cc1ccnc(NS(=O)(=O)c2ccc(NC(=O)Cc3ccc(F)cc3)cc2)n1	1	3	-2	-1	4	-2	/	/
O=C(Nc1cccc(C(=O)N2CCCC2)c1)C1CCCCC1	/	1	-1	4	8	-1	/	/
O=C(Cc1ccc(S(=O)(=O)N2CCOCC2)s1)Nc1ccc2c(c1)CCC2	0	0	1	0	-4	-2	/	/
CC(C)N1CCc2c(sc(N)c2C#N)C1	17	-2	3	-4	-6	-3	/	/
C[C@@H]1CN([C@H](C)CO)S(=O)(=O)c2ccc(Br)cc2O[C@@H]1CN(C)C(=O)NC1CCCC1	/	-3	-1	/	0	0	/	/
CCOC(=O)c1c(C)[nH]c(C)c1C(=O)COC(=O)Cc1n[nH]c(=O)c2ccccc12	4	2	-1	-3	3	-2	/	/
CN(C(=O)c1ccc(N2CCCCC2)c([N+](=O)[O-])c1)C1CCS(=O)(=O)C1 (centres undefined)	21	-32	0	-1	2	0	-3	105

Screens (PubChem)
